Reference: ChEMBL document CHEMBL2086316, “Synthesis and structure-activity relationships of pyrazolo[1,5-a]pyridine derivatives: potent and orally active antagonists of corticotropin-releasing factor 1 receptor” (J Med Chem, 2012)

What was measured:
Liver microsomes = test: Intrinsic clearance in human liver microsomes after 15 mins; type: ADME, Microsome
Method in brief: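 Compound at 0.3 μmol/L (0.03% DMSO final) was incubated with pooled human liver microsomes (0.1 mg/mL protein) and an NADPH-generating system at 37 °C for 0 and 15 min. Reactions were quenched with acetonitrile/methanol containing internal standard. Parent depletion was measured by LC/MS/MS. Values are the mean of six measurements.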

[1] = Terminal half life in CD1 (ICR) mouse at 3 mg/kg, iv; type: ADME, organism-based; parameters: dose 3 mg/kg, route intravenous; conditions: in vivo, read-out: beta t1/2 (converted)
Method in brief: (§1)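 Male fasted CD1 (ICR) mice dosed i.v. 3 mg/kg or p.o. 10 mg/kg (10 mL/kg each). Vehicle was DMSO/5% glucose with 1/250 volume 5 mol/L HCl (1:19 i.v., 1:9 p.o.). Vena cava blood was drawn at 0.083 (i.v. only), 0.25, 0.5, 1, 2, 4, 6, 8 and 24 h, n = 4 per time point. Plasma was extracted and assayed by reversed-phase HPLC with fluorescence detection. Values are the mean of four animals.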

[2] = AUC in CD1 (ICR) mouse at 10 mg/kg, po; type: ADME, organism-based; parameters: dose 10 mg/kg, route oral; conditions: plasma; method in brief: as §1
[3] = Oral bioavailability in CD1 (ICR) mouse at 10 mg/kg; type: ADME, organism-based; conditions: in vivo; method in brief: as §1
[4] = Volume of distribution at steady state in CD1 (ICR) mouse 3 mg/kg, iv; type: ADME, organism-based; parameters: dose 3 mg/kg, route intravenous; conditions: in vivo, read-out: Vdss; method in brief: as §1
[5] = Cmax in CD1 (ICR) mouse at 10 mg/kg, po; type: ADME, organism-based; parameters: dose 10 mg/kg, route oral; conditions: in vivo; method in brief: as §1
[6] = Tmax in CD1 (ICR) mouse 10 mg/kg, po; type: ADME, organism-based; parameters: dose 10 mg/kg, route oral; conditions: in vivo; method in brief: as §1
[7] = AUC in CD1 (ICR) mouse at 3 mg/kg, iv; type: ADME, organism-based; parameters: dose 3 mg/kg, route intravenous; conditions: plasma; method in brief: as §1
[8] = Clearance in CD1 (ICR) mouse at 3 mg/kg, iv; type: ADME, organism-based; parameters: dose 3 mg/kg, route intravenous; conditions: in vivo; method in brief: as §1

| SMILES | CLint (Liver microsomes) [µL/min/mg] | other results |
| --- | --- | --- |
| CCc1nn2c(-c3c(COC)cc(OC)cc3OC)cccc2c1N(CC1CCOCC1)CC1CC1 | 530 | – |
| CCc1nn2c(-c3c(C)cc(C)cc3OC)cccc2c1N(CC1CC1)CC1CCOC1 (centres undefined) | 1350 | – |
| CCCN(CC1CCOCC1)c1c(CC)nn2c(-c3c(OC)cc(C)cc3OC)cccc12 | 890 | – |
| CCc1nn2c(-c3c(OC)cccc3OC)cccc2c1N(CC1CCOCC1)CC1CC1 | 740 | – |
| CCc1nn2c(-c3c(C)cc(C)cc3OC)cccc2c1N(CCCF)CC1CC1 | 1410 | – |
| CCc1nn2c(-c3c(OC)cc(C)cc3OC)cccc2c1N(CC1CCOCC1)CC1CC1 | 440 | – |
| CCc1nn2c(-c3c(OC)cc(COC)cc3OC)cccc2c1N(CC1CCOCC1)CC1CC1 | 300 | – |
| CCCN(CC1CCOCC1)c1c(CC)nn2c(-c3c(OC)cc(COC)cc3OC)cccc12 | 700 | – |
| COc1cc(C)cc(OC)c1-c1cccc2c(N(CC3CCOCC3)CC3CC3)c(OC)nn12 | 570 | – |
| COCc1cc(OC)c(-c2cccc3c(N(CC4CCOCC4)CC4CC4)c(C)nn23)c(OC)c1 | 110 | – |
| COCc1cc(OC)c(-c2cccc3c(N(CC4CCOCC4)CC4CC4)c(C#N)nn23)c(OC)c1 | 1100 | – |
| CCc1nn2c(-c3c(C)cc(C)cc3OC)cccc2c1N(CC1CC1)CC1CC1 | 1120 | – |
| CCc1nn2c(-c3c(C)cc(C)cc3OC)cccc2c1N(CC1CC1)CC1CCCO1 (centres undefined) | 1230 | – |
| COCc1cc(OC)c(-c2cccc3c(N(CC4CCOCC4)CC4CC4)c(SC)nn23)c(OC)c1 | 340 | – |
| CCOCc1cc(OC)c(-c2cccc3c(N(CC4CCOCC4)CC4CC4)c(CC)nn23)c(OC)c1 | 520 | – |
| CCc1nn2c(-c3c(OC)cc(OC)cc3OC)cccc2c1N(CC1CCOCC1)CC1CC1 | 450 | – |
| COCc1cc(OC)c(-c2cccc3c(N(CC4CCOCC4)CC4CC4)c(OC)nn23)c(OC)c1 | 760 | – |
| CCc1nn2c(-c3c(OC)cc(COC)cc3OC)cccc2c1N(CC1CCOCC1)CC1CC1.Cc1ccc(S(=O)(=O)O)cc1 | – | half-life [1]: 2.2 h; AUC [2]: 870 ng·h/mL; bioavailability [3]: 31%; Vd [4]: 3.74 L/kg; Cmax [5]: 320 ng/mL; Tmax [6]: 0.25 h; AUC [7]: 850 ng·h/mL; clearance [8]: 43.3 mL/min/kg |
| CCc1nn2c(-c3cc(OC)c(OC)cc3OC)cccc2c1N(CC1CCOCC1)CC1CC1 | 600 | – |
| CCc1nn2c(-c3c(C)cc(C)cc3OC)cccc2c1N(CC1CCOCC1)CC1CC1 | 450 | – |
| CCc1nn2c(-c3c(C)cc(OC)cc3OC)cccc2c1N(CC1CCOCC1)CC1CC1 | 450 | – |
| CCc1nn2c(-c3c(C)cc(C)cc3OC)cccc2c1N(CCOC)CC1CC1 | 1690 | – |
